Target: 3-(3-hydroxydecanoyloxy)decanoate synthase (Pseudomonas aeruginosa (strain ATCC 15692 / PAO1 / 1C / PRS 101 / LMG12228)) (UniProt Q51559)
Assay: Modulation of Pseudomonas aeruginosa lacZ-fused rhlA expressed in Escherichia coli DH5alpha co-expressing Ptac-rhlR at 0.002 mM after 4 hrs by beta-galactosidase assay relative to control
Summary of the method: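 E. coli DH5α carrying pECP61.5 (Ptac-rhlR plus PrhlA-lacZ) was grown overnight in LB with ampicillin 100 μg/ml and diluted to OD600 0.150. It was induced with 1 mM IPTG, and 2 μM C4-HSL plus compound or DMSO were added at OD600 1.0. Cultures were shaken 4 h at 37°C and β-galactosidase read in Miller units. Activity is % of solvent control, triplicates, ≥2 biological repeats, paired two-tailed t-test.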

Structure (SMILES): CCCC(=O)N[C@H]1CCOC1=O
- Activity: 100%

From ChEMBL document CHEMBL1817556, “Substituted lactam and cyclic azahemiacetals modulate Pseudomonas aeruginosa quorum sensing” (Bioorg Med Chem, 2011)
